This is one part of a sample in which hits are shown more often than they occur.
CHOP UPR activ – activators of apoptotic CHOP UPR arm, primary screen, cell-based, CHO-CHOP luciferase reporter, luminescence, uHTS | activation, % at 10 µM | AID 449763, 2010 | UPR activation; percent of tunicamycin response over DMSO baseline | 0.34% of 330,000 active;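 active = at 10 µM dose, activation of 40% or more, normalized to positive control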;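 also: 100% = tunicamycin at 10 µg/mL and 0% = DMSO alone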
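System: CHO CHOP reporter cells. Amount: 500 cells per well. Buffer or medium: F12 medium, 10% FBS. Compound dosing: one dose, 10 µM in 0.5% DMSO. Incubation: 6 h compound exposure at 37 °C after overnight seeding. Technique: Steady-Glo luciferase luminescence. Benchmarks: tunicamycin and DMSO controls.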
VLA-4 inh – inhibition in human VLA-4 binding assay, primary screen, VLA-4 allosteric modulator project, MLPCN library, flow cytometry, VLA-4 expressing cells. ligand binding flow cytometry. inhibition, % (about 7 µM as worked out from the volumes in the protocol). Integrin alpha-4 (Homo sapiens), P13612. 0.2% of 330,000 active; in the data active = inhibition above about 50%
Target sequence (P13612 whole entry, looked up): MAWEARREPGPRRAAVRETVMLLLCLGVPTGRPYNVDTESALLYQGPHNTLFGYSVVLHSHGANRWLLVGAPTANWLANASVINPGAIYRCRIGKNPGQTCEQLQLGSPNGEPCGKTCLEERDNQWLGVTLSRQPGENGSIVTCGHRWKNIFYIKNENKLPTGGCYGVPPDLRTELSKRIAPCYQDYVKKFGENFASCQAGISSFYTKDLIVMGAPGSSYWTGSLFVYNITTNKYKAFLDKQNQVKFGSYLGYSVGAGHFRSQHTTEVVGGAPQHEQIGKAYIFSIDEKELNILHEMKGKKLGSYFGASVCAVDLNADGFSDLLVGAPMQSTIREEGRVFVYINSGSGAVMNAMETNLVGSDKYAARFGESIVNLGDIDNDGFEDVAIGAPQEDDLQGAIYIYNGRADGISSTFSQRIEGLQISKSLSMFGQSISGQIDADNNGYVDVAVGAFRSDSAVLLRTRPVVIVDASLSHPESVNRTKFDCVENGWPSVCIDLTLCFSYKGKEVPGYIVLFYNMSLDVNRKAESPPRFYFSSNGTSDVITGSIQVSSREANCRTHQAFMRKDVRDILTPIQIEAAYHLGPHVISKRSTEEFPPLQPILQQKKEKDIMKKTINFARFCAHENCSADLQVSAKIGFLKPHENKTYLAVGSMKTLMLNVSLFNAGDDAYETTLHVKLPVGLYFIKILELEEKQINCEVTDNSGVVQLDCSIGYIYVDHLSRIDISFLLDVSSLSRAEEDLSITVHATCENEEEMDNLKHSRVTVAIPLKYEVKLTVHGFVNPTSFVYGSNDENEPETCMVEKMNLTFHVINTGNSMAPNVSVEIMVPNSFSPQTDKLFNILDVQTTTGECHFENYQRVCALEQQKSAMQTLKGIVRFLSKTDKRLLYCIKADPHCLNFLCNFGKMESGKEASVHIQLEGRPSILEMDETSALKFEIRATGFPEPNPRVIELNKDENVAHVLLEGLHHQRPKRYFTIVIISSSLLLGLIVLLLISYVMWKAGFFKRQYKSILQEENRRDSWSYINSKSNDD
Beta2AR agonist – beta2AR agonists driving receptor internalization, primary screen, cell-based, FAP fluorogen, flow cytometry. 0.43% of 340,000 active. Am2.2-beta2AR cells. response, % (test concentration not listed). AID 504454, 2011. Beta-2 adrenergic receptor (Homo sapiens), P07550;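 active = response above a set limit, near 3 SD of response in nonfluorescent compounds, cut at about 42% in these data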
UPR XBP1 act – activators of adaptive XBP1 UPR arm, primary screen, cell-based, CHO-XBP1 luciferase reporter, luminescence, uHTS | IRE1-XBP1 UPR activation; percent of tunicamycin response, DMSO as zero | activation, % at 20 µM | 0.33% of 330,000 active;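 active = versus positive control, 20 µM dose yields 30% or more activation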;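 also: 100% = tunicamycin at 10 µg/mL and 0% = DMSO only wells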
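Test system: CHO-XBP1 luciferase reporter cells | Buffer or medium: Serum-containing F12 medium, 10% FBS | Schedule: 6 h compound exposure at 37 °C, 5% CO2 | Detection: Steady-Glo luciferase glow luminescence, 10 min after reagent addition | Read-out basis: Activation, % of tunicamycin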
CHOP inhibitor – inhibitors of CHOP promoter induction, primary screen, cell-based, unfolded protein response, luciferase reporter. CHO-K1 CHOP-promoter luciferase, tunicamycin-induced, 15-18 h. inhibition, % at 10 µM. 3.8% of 220,000 active;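 active = compounds that reduced the stress-induced luciferase reporter signal by more than about 70% of percent inhibition, limit read from the data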;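 also: 0% = tunicamycin plus vehicle and 100% = wells without tunicamycin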
Beta2AR ag CP1 – beta2AR agonists via receptor internalization, confirmation, cell-based, FAP fluorogen, flow cytometry, single point, cherry pick 1 | shares compounds with Beta2AR agonist | Am2.2-beta2AR cells, FAP surface receptor; hits give low values | percent response (surface receptor), % at 10 µM | 25% of 1,100 active;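 active = surface receptor percent response at or below 58%, roughly 3 SD from nonfluorescent compounds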
FAP fluor counter – flagged in Am2.2 fluorescence counterscreen for beta-2AR agonists; shares compounds with Beta2AR agonist; Am2.2 cells, FAP fluorogen flow cytometry; hits give low values; calls only at 10 µM; 1,100 tested, under 10 active; AID 588765;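 active = percent response below a set limit in fluorescence channel 1 and below 50% in channel 8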
* hit, by the source's call; i = inactive; / = not tested or not shown; ! = a repeat was not active.

SMILES	CHOP UPR activ	VLA-4 inh	Beta2AR agonist	UPR XBP1 act	CHOP inhibitor	Beta2AR ag CP1	FAP fluor counter
O=C(Nc1ccc(Br)cc1)c1cccc(S(=O)(=O)Nc2cnc3ccccc3c2)c1	-2	9	47*	-1	44	104	i
COc1cc(NC(=O)CN2C(=O)COc3ccccc32)cc(OC)c1	/	/	0	/	/	/	/
Cc1cccc(NC(=O)[C@H](Cc2ccccc2)NC(=O)OCc2ccccc2)c1	2	15	-4	-2	17	/	/
O=C1CC(c2cc(Br)ccc2F)c2cc3c(cc2N1)CCC3 (stereo not drawn)	0	-2	56*	11	-3	95	i
COC(=O)CSc1nc(NC(C)(C)C)nc(N(C)C)n1	2	1	-1	3	-7	/	/
CC(C)CC1NC(=O)c2cc(Cl)ccc2-n2c1nc1cc(F)ccc1c2=O (stereo not drawn)	-1	7	/	-1	/	/	/
Cc1cc(C)n(C(=O)CCCC(=O)n2nc(C)cc2C)n1	1	22	54*	7	40	92	i
CCc1ccc(CN(C)C(=O)c2cc(COc3cncc(Cl)c3)on2)cc1	/	/	/	/	/	106	i
CCN1CCN(c2ccc(NC(=O)c3ccc([N+](=O)[O-])o3)cc2Cl)CC1	/	/	63*	/	-83	13*	i
Cc1c(NC(=O)c2cc(CC(C)C)on2)c(=O)n(-c2ccccc2)n1C	-1	22	12	2	36	/	/
COc1ccccc1CNC(=O)CCn1c(=O)[nH]c2ccsc2c1=O	-1	3	2	-1	23	54*!	i
CCC(=O)N1COC[C@@H]1Cc1ccccc1	3	-1	-1	0	40	107	i
CCN(CC)S(=O)(=O)c1cc(NC(=O)CCn2[nH]c(=O)ccc2=O)ccc1C	0	-12	-13	0	/	/	/
CC(C)c1ccc(C(=O)NCCCN2CCN(CCCNC(=O)c3ccc(C(C)C)cc3)CC2)cc1	3	20	46*	-1	31	89	i
CSc1cc(-c2ccccc2)n(Cc2c(Cl)cccc2Cl)c(=O)c1C#N	0	13	8	1	/	/	/
CCn1c2ccccc2c2cc(CNCc3ccc(OC)cc3OC)ccc21	1	36	51*	5	53	76	i
CS(=O)(=O)c1ccc(C(=O)OCc2nnc(-c3ccccc3)o2)cc1[N+](=O)[O-]	/	/	85*	/	88*	84	i
COc1ccc([C@H]2/C=C\CN(C(=O)c3ccccc3)[C@@H](C)C(=O)N2Cc2ccc(F)cc2)cc1	0	11	3	3	/	111	i
COC(=O)[C@@H](NC(=O)c1cc(COc2cncc(Cl)c2)on1)c1ccccc1	5	8	2	0	/	97	i
COc1ccc(CNCCC(c2ccccc2)c2ccc3c(c2)OCO3)cc1 (stereo not drawn)	-1	14	21	-4	46	82	i
CCC(=O)N1CCc2cc(Br)cc(S(=O)(=O)N(C)c3ccc(OC)cc3)c21	1	-3	101*	-1	/	19*	i
CC(C)=CCC(C)(C)C1OCCN1C(=O)c1ccccc1 (stereo not drawn)	0	-3	62*	1	33	22*	i
COc1ccc(N2C(=O)CC(Sc3nc(C)cc(C)c3C#N)C2=O)cc1 (stereo not drawn)	1	18	-13	-2	19	/	/
COCCc1ncc(CN2CCC(C(=O)Nc3ccc(-n4cccn4)cc3)CC2)cn1	-1	6	50*	-2	/	30*	i
O=C(C(c1ccccc1)C(O)c1ccccc1)N1CCOCC1 (stereo not drawn)	/	/	-1	/	/	/	/
SMILES	CHOP UPR activ	VLA-4 inh	Beta2AR agonist	UPR XBP1 act	CHOP inhibitor	Beta2AR ag CP1	FAP fluor counter
Cc1cccn2c(=O)nc(SCC(=O)N3CCN(c4ccccc4)CC3)nc12	0	10	-3	-4	/	/	/
CCOc1ccc(CNC(=O)c2ccc(NC(=O)C3=CSCCO3)cc2)cc1	5	9	105*	2	/	21*	i
COc1ccc(-c2cc(C(F)(F)F)nc(S(=O)(=O)CCC(=O)N3CCOCC3)n2)cc1	1	7	25	-2	-28	89	i
COc1ccc(C2C(C#N)=C(N)Oc3cc(O)ccc32)cc1 (stereo not drawn)	/	/	-1	/	/	/	/
Cc1ccc(CN2CCN(/N=C/c3cccs3)CC2)cc1	0	11	1	-3	15	/	/
CCOc1ccc(-c2nc(N)ncc2Oc2ccc(OC)cc2)c(O)c1	-1	4	7	9	-3	/	/
CCOc1cc(/C=C2\CN(C)C/C(=C\c3ccc(O)c(OCC)c3)C2=O)ccc1O	44*	-1	46*	-4	/	73	i
C=CCn1c(CCNC(=O)c2cccs2)nnc1SCC(=O)c1ccc(Cl)cc1	-2	-1	90*	-2	37	31*	i
CC(C)(C)C1=NN(C(=O)c2ccccc2)C(O)(C(C)(C)C)C1 (stereo not drawn)	-1	11	3	2	59	/	/
CCOC(=O)CSC1=C(C#N)C(c2ccc(C)o2)CC(=O)N1 (stereo not drawn)	-1	-3	52*	11	/	73	i
Cc1nc2cc(N3CCOCC3)c(NC(=O)C3CC3)cc2c(=O)n1Cc1ccccc1	0	-11	49*	1	/	65	i
CSCC[C@H](NC(=O)[C@H](Cc1ccccc1)n1c(=O)[nH]c2ccccc2c1=O)C(=O)N[C@@H](Cc1ccccc1)C(=O)O	-5	25	-9	-4	/	/	/
CCN(CC)CCN(C(=O)c1ccc2c(c1)CCCC2)c1nc2cc(OC)c(OC)cc2s1	7	7	7	6	/	/	/
COc1cccc(Oc2cn[nH]c2-c2ccc(O)cc2O)c1	1	-6	-4	-2	/	/	/
O=C(OCc1nnc(-c2ccccc2)o1)c1ccc(CO)cc1	0	0	-12	1	5	98	i
CCOc1ccc(CN(C)c2nc(-c3cccnc3)nc3ccccc23)cc1OC	1	5	-3	5	/	129	i
